Results reported in ChEMBL document CHEMBL1138881, “Application of phosphoramidate ProTide technology significantly improves antiviral potency of carbocyclic adenosine derivatives” (J Med Chem, 2006).

Experiments:
[1] = system: Human immunodeficiency virus 1; assay: Antiviral activity against HIV1 3B in MT4 cells; format: functional, organism-based; conditions: Human immunodeficiency virus 1, 3B
How it was run: (§1)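 MT-4 cells at 4.5 × 10⁵ cells/mL were infected with 100 CCID₅₀/mL of HIV-1 or HIV-2. Viable cells were then counted after trypan blue staining, and EC₅₀ was derived from these viable-cell counts.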

[2] = system: Human immunodeficiency virus 2; assay: Antiviral activity against HIV2 ROD in MT4 cells; format: functional, organism-based; conditions: Human immunodeficiency virus 2, ROD; how it was run: as §1
[3] = system: MT4; assay: Cytotoxicity against MT4 cells; format: functional; conditions: Homo sapiens
How it was run: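 Exponentially growing MT-4 cells were resuspended at 5 × 10⁵ cells/mL in RPMI 1640 with 20% FBS and 20% IL-2. They were infected with HIV-1 IIIB (100 × TCID₅₀ per well) for 1 h at 37 °C, with mock-infected cells run in parallel. The suspension was diluted 6-fold onto serially diluted compound and incubated for 5 days at 37 °C in 5% CO₂. MTS staining was read at 492 nm.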

[4] = system: Human immunodeficiency virus 1; assay: Antiviral activity against HIV1 3B in CEM cells; format: functional, organism-based; conditions: Human immunodeficiency virus 1, 3B, CCRF-CEM
How it was run: (§2)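 CEM cells at 4.5 × 10⁵ cells/mL were infected with 100 CCID₅₀/mL of HIV-1 or HIV-2. Giant-cell formation was scored microscopically. EC₅₀ was the concentration preventing syncytium formation by 50%.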

[5] = system: Human immunodeficiency virus 2; assay: Antiviral activity against HIV2 ROD in CEM cells; format: functional, organism-based; conditions: Human immunodeficiency virus 2, ROD, CCRF-CEM; how it was run: as §2
[6] = system: Hepatitis B virus; assay: Antiviral activity against HBV in HepG2 2.2.15 cells; format: functional, organism-based
How it was run: (§3)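 HepG2 2.2.15 cells, which produce HBV constitutively, were seeded at 5 × 10³ per well. Drug-containing medium was replaced every other day for 9 days. Virions in the supernatant were captured on anti-HBsAg plates, and their DNA was quantified by PCR against an HBV standard curve and normalized to untreated cells. For cell growth, monolayers were ethanol-fixed and stained with bisbenzimide H33342, and fluorescence was compared with untreated cells. SI = CC₅₀/EC₅₀.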

[7] = system: HepG2; assay: Cytotoxicity against HepG2 2.2.15 cells; format: functional; conditions: Homo sapiens; how it was run: as §3
[8] = system: Cynomolgus monkey; assay: Metabolic stability in cynomolgus monkey liver S9 fraction; format: ADME, Macaca fascicularis
How it was run: (§4)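 Pooled cynomolgus S9 (liver or intestinal segments), test compound 10 µM final, 37 °C, DMSO <1% final; reaction started with NADPH 2.5 mM final. Aliquots taken at 0 (preincubation), 10, 20, 30 and 60 min, quenched with cold acetonitrile, centrifuged; supernatant parent measured by LC/MS/MS. Stability given as % remaining from pre- vs postincubation peak areas.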

[9] = system: Cynomolgus monkey; assay: Metabolic stability in cynomolgus monkey intestine S9 fraction; format: ADME, Macaca fascicularis; how it was run: as §4
[10] = system: HepG2; assay: Selectivity index, CC50 for HepG2 2.2.15 cells/EC50 for HBV; format: functional; how it was run: as §3
[11] = system: CEM cells (Homo sapiens); assay: Cytotoxicity against CEM cells

| SMILES | EC50 [1] [µM] | EC50 [2] [µM] | CC50 [3] [µM] | EC50 [4] [µM] | EC50 [5] [µM] | EC50 [6] [µM] | CC50 [7] [µM] | Stability [8] [%] | Stability [9] [%] | Ratio CC50/EC50 [10] | CC50 [11] [µM] |
| --- | --- | --- | --- | --- | --- | --- | --- | --- | --- | --- | --- |
| COC(=O)[C@H](C)NP(=O)(OC[C@H]1C=C[C@@H](n2cnc3c(N)ncnc32)C1)Oc1ccccc1 (stereo partly specified) | 0.03 | 0.043 | 6.4 | 0.13 | 0.09 | 0.017 | 1280 | 24 | 74 | 75000 | 18.1 |
| COC(=O)[C@H](CC(C)C)NP(=O)(OC[C@H]1C=C[C@@H](n2cnc3c(N)ncnc32)C1)Oc1ccccc1 (stereo partly specified) | 0.19 | 0.13 | > 5 | 0.42 | 0.56 | 0.01 | 20 | 0 | 75 | – | 70 |
| CC[C@H](C)[C@H](NP(=O)(OC[C@H]1C=C[C@@H](n2cnc3c(N)ncnc32)C1)Oc1ccccc1)C(=O)OC (stereo partly specified) | 0.96 | 1.13 | > 5 | 2.1 | 3.5 | 0.06 | 76 | 0 | 69 | – | 118 |
| C[C@H](NP(=O)(OC[C@H]1C=C[C@@H](n2cnc3c(N)ncnc32)C1)Oc1ccccc1)C(=O)OCC(C)(C)C (stereo partly specified) | 0.043 | 0.03 | > 10 | 0.067 | 0.083 | 0.003 | 13 | 0 | 57 | – | 19.5 |
| COC(=O)[C@@H](NP(=O)(OC[C@H]1C=C[C@@H](n2cnc3c(N)ncnc32)C1)Oc1ccccc1)C(C)C (stereo partly specified) | 0.64 | 1.05 | < 25 | 1 | 4.5 | 0.02 | 120 | 2 | 91 | – | 167 |
| COC(=O)C[C@H](NP(=O)(OC[C@H]1C=C[C@@H](n2cnc3c(N)ncnc32)C1)Oc1ccccc1)C(=O)OC (stereo partly specified) | 0.32 | 0.26 | > 16 | 1.1 | 3.5 | 0.05 | > 2 | 4 | 8 | – | > 50 |
| C[C@H](NP(=O)(OC[C@H]1C=C[C@@H](n2cnc3c(N)ncnc32)C1)Oc1ccccc1)C(=O)OC(C)(C)C (stereo partly specified) | < 0.26 | 3.08 | < 25 | 2.93 | 3.67 | 0.25 | 170 | 1 | 96 | – | 130 |
| COC(=O)c1ccc(OP(=O)(N[C@@H](C)C(=O)OC)OC[C@H]2C=C[C@@H](n3cnc4c(N)ncnc43)C2)cc1 (stereo partly specified) | 0.12 | 0.056 | > 4 | 0.13 | 0.13 | 0.004 | > 2 | 7 | 48 | – | 12.9 |
| CC(C)OC(=O)[C@H](C)NP(=O)(OC[C@H]1C=C[C@@H](n2cnc3c(N)ncnc32)C1)Oc1ccccc1 (stereo partly specified) | 0.15 | 0.22 | 91.4 | 0.3 | 0.25 | 0.006 | > 2 | 8 | 90 | – | 84 |
| COC(=O)[C@H](Cc1ccc(O)cc1)NP(=O)(OC[C@H]1C=C[C@@H](n2cnc3c(N)ncnc32)C1)Oc1ccccc1 (stereo partly specified) | 0.58 | 0.72 | 26.9 | 5.33 | 18.1 | 0.05 | > 2 | 0 | 0 | – | 110 |
| COC(=O)CNP(=O)(OC[C@H]1C=C[C@@H](n2cnc3c(N)ncnc32)C1)Oc1ccccc1 (stereo partly specified) | 4.35 | 5.73 | > 100 | 13.5 | 20 | 0.086 | > 2 | 46 | 85 | – | ≥ 250 |
| COC(=O)[C@H](CCSC)NP(=O)(OC[C@H]1C=C[C@@H](n2cnc3c(N)ncnc32)C1)Oc1ccccc1 (stereo partly specified) | 0.16 | 0.21 | > 5 | 0.53 | 1 | 0.03 | 16 | 0 | 66 | – | 85.8 |
